Screening results deposited in PubChem BioAssay by several laboratories.
hK5 inh = human KLK5 protease inhibitors, primary screen, biochemical, 1536-well | recombinant hK5, fluorogenic AMC substrate cleavage | AID 873, 2007 | inhibition, % at 5 µM | Kallikrein-5 (Homo sapiens), Q9Y337 | 0.59% of 210,000 active;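 active = inhibition of 40% or more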;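 note: 0% = enzyme controls without compound and 100% = no-enzyme blanks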
Target sequence (Q9Y337 67-293 limits assumed): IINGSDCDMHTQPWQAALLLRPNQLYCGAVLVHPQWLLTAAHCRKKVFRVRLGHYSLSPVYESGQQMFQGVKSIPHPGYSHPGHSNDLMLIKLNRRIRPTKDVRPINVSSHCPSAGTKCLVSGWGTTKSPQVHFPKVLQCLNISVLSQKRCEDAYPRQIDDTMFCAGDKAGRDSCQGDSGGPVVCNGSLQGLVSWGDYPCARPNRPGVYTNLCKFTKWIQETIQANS
FXIIa inh = human FXIIa protease inhibitors, primary screen, biochemical, 1536-well | inhibition, % at 5 µM | Coagulation factor XII (Homo sapiens), P00748 | 0.3% of 220,000 active | purified FXIIa, Boc-QGR-AMC fluorogenic substrate, 2 h; in the data active = inhibition above about 40%;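 note: 0% = enzyme with no compound and 100% = blank without enzyme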
FXIa inh 1536 = human FXIa protease inhibitors, primary screen, biochemical, 1536-well. Coagulation factor XI (Homo sapiens), P03951. purified FXIa, Boc-Glu-Ala-Arg-AMC fluorogenic substrate. inhibition, % at 5 µM. 0.14% of 220,000 active. AID 798, 2007;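 active = inhibition of at least 40%; inactive = inhibition below 40%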;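 note: fluorescence of freed AMC excited at 355 nm; 0% = enzyme without compound and 100% = no enzyme blank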
Thrombin inh = human alpha-thrombin inhibitors, primary screen, counter-screen for coagulation protease inhibitor project, biochemical, 1536-well, fluorogenic AMC substrate; AID 1046, 2008; Prothrombin (Homo sapiens), P00734; Boc-VPR-AMC fluorogenic substrate cleavage; inhibition, % at 5 µM; 0.26% of 220,000 active;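 active = inhibition at or above 40%; inactive = inhibition below 40%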;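 note: 0% = enzyme with no compound and 100% = wells without enzyme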
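System – human alpha-thrombin protein · Reagent – Boc-VPR-AMC substrate, 15 µM final · Compound – 5 µM single dose in 0.2% DMSO · Schedule – reaction at room temperature · Technique – AMC fluorescence at 355 nm excitation and 460 nm emission · Read-out basis – % inhibition relative to enzyme controls and enzyme-free blanks · Control set – no-compound enzyme wells and no-enzyme blanks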
TbHK1 inh = Trypanosoma brucei hexokinase 1 inhibitors, primary screen, biochemical, G6PDH-coupled NADH absorbance, MLSCN library. hexokinase 1 [Trypanosoma brucei]. recombinant TbHK1, G6PDH-coupled NADH A340. inhibition, % at 10 µM. 0.11% of 220,000 active. AID 1430, 2008;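 active = inhibition of 50% or more in the single-dose primary screen; inactive = inhibition below 50%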
* marks the source's active call; other numbers are inactive results. Only some compounds are listed: those with a hit (about 1.1% of all), similar ones and a draw of the others.

Results for Cc1cccc(N2C(=O)CSC23CCCCC3)c1 ?
hK5 inh: -1; FXIIa inh: 10; FXIa inh 1536: -2; Thrombin inh: -4; TbHK1 inh: -1

How did CCC(C)c1ccc(OCCCCN2CCOCC2)cc1 (centres undefined) do in these assays?
hK5 inh: -4; FXIIa inh: 15; FXIa inh 1536: 0; Thrombin inh: -1; TbHK1 inh: -14

How did CCn1cc(C(=O)N2CC(C)CC(C)C2)c(=O)c2cc(S(=O)(=O)N3CCOCC3)ccc21 (centres undefined) do in these assays?
hK5 inh: -11; FXIIa inh: 18; FXIa inh 1536: 0; Thrombin inh: -7; TbHK1 inh: -30

Results for O=C(NC1CCCCC1)c1ccc(Br)o1 ?
hK5 inh: 83*; FXIIa inh: 8; FXIa inh 1536: 1; Thrombin inh: 15; TbHK1 inh: 0

Results for CCCCSc1nc(C)cc(SCC(=O)N/N=C/c2ccccc2)n1 ?
hK5 inh: -16; FXIIa inh: 4; FXIa inh 1536: -9; Thrombin inh: -1; TbHK1 inh: 11

How did Cc1ccc2c(C)c(C(=O)Nc3nnc(C)s3)oc2c1 do in these assays?
hK5 inh: -2; FXIIa inh: 40*; FXIa inh 1536: 23; Thrombin inh: 9; TbHK1 inh: -6

Results for Cc1occc1C(=O)NCCCCNC(=O)c1ccoc1C ?
hK5 inh: -15; FXIIa inh: 7; FXIa inh 1536: 0; Thrombin inh: -2; TbHK1 inh: 6

Results for COC(=O)c1cc(NS(=O)(=O)c2ccc(NC(C)=O)cc2)ccc1Cl ?
hK5 inh: 0; FXIIa inh: 1; FXIa inh 1536: -3; Thrombin inh: -7; TbHK1 inh: -7

How did COc1ccccc1NC(=O)c1sc(NC(=O)c2ccco2)c(C#N)c1C do in these assays?
hK5 inh: -7; FXIIa inh: 7; FXIa inh 1536: -9; Thrombin inh: -4; TbHK1 inh: -22

How did Clc1cccc2sc(N3CCCC3)nc12 do in these assays?
hK5 inh: 109*; FXIIa inh: 10; FXIa inh 1536: 8; Thrombin inh: 12; TbHK1 inh: -5

How did CSc1cccc(NC(=O)C2CCN(S(=O)(=O)c3ccc(F)cc3)CC2)c1 do in these assays?
hK5 inh: -12; FXIIa inh: 8; FXIa inh 1536: 1; Thrombin inh: -2; TbHK1 inh: 7

Results for CCC(=O)Nc1cc(C(C)C)c(O)cc1C ?
hK5 inh: 83*; FXIIa inh: 18; FXIa inh 1536: 6; Thrombin inh: 18; TbHK1 inh: 5

Results for Cc1cc(C)n(-c2nnc(C)n2NS(=O)(=O)c2ccc(F)cc2)n1 ?
hK5 inh: 4; FXIIa inh: 71*; FXIa inh 1536: 10; Thrombin inh: 2; TbHK1 inh: -1

What do the screens show for `O=C(Cc1cccs1)Nc1nnc(Cc2ccc(F)cc2)s1`?
hK5 inh: 77*; FXIIa inh: 31; FXIa inh 1536: 15; Thrombin inh: 23; TbHK1 inh: 30

What do the screens show for `CCOC(=O)C1CCCN(C(=O)c2cc3ncc(Br)cn3n2)C1` (centres undefined)?
hK5 inh: 48*; FXIIa inh: 28; FXIa inh 1536: 13; Thrombin inh: 17; TbHK1 inh: 1

How did CCOC(=O)c1c(C)[nH]c(N=Nc2ccccc2C)c1C do in these assays?
hK5 inh: 0; FXIIa inh: 15; FXIa inh 1536: 5; Thrombin inh: 3; TbHK1 inh: -25

What do the screens show for `OCCN1CCN(c2cc(C(F)(F)F)nc3c(F)cccc23)CC1`?
hK5 inh: 1; FXIIa inh: 2; FXIa inh 1536: 0; Thrombin inh: -5; TbHK1 inh: -29

Results for Cc1ccc(NC2CC(=O)N(c3cccc([N+](=O)[O-])c3)C2=O)cc1 (centres undefined) ?
hK5 inh: -1; FXIIa inh: 5; FXIa inh 1536: -4; Thrombin inh: -1; TbHK1 inh: -1

What do the screens show for `Nn1c(SCC(=O)N2CCN(S(=O)(=O)c3ccccc3)CC2)nnc1-c1cccs1`?
hK5 inh: -4; FXIIa inh: 12; FXIa inh 1536: -3; Thrombin inh: -4; TbHK1 inh: -6

What do the screens show for `CCCCN(C)C(=O)CS(=O)(=O)Cc1nc(-c2cccc(OC)c2)oc1C`?
hK5 inh: 44*; FXIIa inh: 19; FXIa inh 1536: 13; Thrombin inh: 14; TbHK1 inh: -4

Results for Oc1cccc(-c2nc3ccccc3s2)c1 ?
hK5 inh: 63*; FXIIa inh: 12; FXIa inh 1536: 14; Thrombin inh: 104*; TbHK1 inh: -4

Results for Cc1ccc(NC(=O)C2CCCN(S(=O)(=O)c3cnc[nH]3)C2)cc1F (centres undefined) ?
hK5 inh: 71*; FXIIa inh: 12; FXIa inh 1536: 11; Thrombin inh: 19; TbHK1 inh: 5

Results for Cc1ccc(C)n1CCN1CCN(C(=O)CC#N)CC1 ?
hK5 inh: -1; FXIIa inh: 4; FXIa inh 1536: 0; Thrombin inh: 0; TbHK1 inh: -4

What do the screens show for `CC(=O)Nc1ccc(NC(=O)C(C)OC(=O)C2CCN(S(=O)(=O)c3cccs3)CC2)cc1` (centres undefined)?
hK5 inh: -2; FXIIa inh: -1; FXIa inh 1536: -4; Thrombin inh: -12; TbHK1 inh: -10

Results for C/C(CC(=O)NCCCN1CCOCC1)=N\NC(=O)COc1ccc(C)cc1 ?
hK5 inh: 47*; FXIIa inh: 24; FXIa inh 1536: 3; Thrombin inh: 11; TbHK1 inh: -19

Results for CCOC(=O)CC1Sc2ccccc2NC1=S (centres undefined) ?
hK5 inh: 80*; FXIIa inh: 0; FXIa inh 1536: 4; Thrombin inh: -7; TbHK1 inh: -25

Results for O=C(NCC1CCCO1)C(c1cccnc1)N(C(=O)Cc1cccs1)c1ccccc1 (centres undefined) ?
hK5 inh: 41*; FXIIa inh: 7; FXIa inh 1536: -3; Thrombin inh: 2; TbHK1 inh: -5

How did CCSc1ccccc1C(=O)NCCCn1ccnc1 do in these assays?
hK5 inh: 43*; FXIIa inh: 20; FXIa inh 1536: -5; Thrombin inh: 3; TbHK1 inh: -3

What do the screens show for `Cc1cccc(N2C(=O)CS/C2=N\NC(=O)c2ccc(Br)cc2)c1C`?
hK5 inh: 57*; FXIIa inh: 14; FXIa inh 1536: 25; Thrombin inh: 23; TbHK1 inh: 0
